These results are taken from ChEMBL document CHEMBL1142288, “Synthesis and biological evaluation of pyrroloiminoquinone derivatives” (Bioorg Med Chem, 2008).

Active and inactive are the calls of the source. No cut-off for these calls is given here.

The test system of test [1] is NCI-H460. Kind of test: Antiproliferative activity against human NCI-H460 cells after 72 hrs. The following applies: NCI-H460, 72 h.
Test [2] is filed under the species Homo sapiens. Kind of test: Inhibition of human recombinant topoisomerase 2 assessed as relaxation of supercoiled pBR322 plasmid DNA at 50 uM.
In test [3] the test system is HeLa. Kind of test: Antiproliferative activity against human HeLa cells after 72 hrs by trypan blue test. In kind it is functional, cell-based. Put shortly: (§1)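 HeLa (Ham's F-12, 10% heat-inactivated FCS) or HL-60 (RPMI 1640, 15% heat-inactivated FCS), both with penicillin/streptomycin/amphotericin; 4 · 10⁴ cells/well seeded in duplicate, 72 h drug exposure. Viability by Trypan blue; IC50 = concentration giving 50% reduction in cell number versus untreated controls.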

Test [4] has as its system HL-60. Kind of test: Antiproliferative activity against human HL60 cells after 72 hrs by trypan blue test. Format: functional, cell-based. The following applies: HL-60, 72 h. An outline of the steps:
as §1

In test [5] the test system is HeLa. The experiment in a line: Induction of apoptosis in human HeLa cells assessed as DNA fragmentation at 100 uM after 24 hrs. In kind it is functional, cell-based. An outline of the steps:
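HeLa cells (5 · 10⁵) incubated 24 h at 37 °C, medium replaced, test agent added; solvent-only controls. After 24 h, DNA extracted, dissolved in TE (10 mM Tris pH 8, 1 mM EDTA), run on 1% agarose, ethidium bromide-stained and imaged under UV; cisplatin as positive control.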

For test [6], the species on record is Homo sapiens. Kind of test: Inhibition of human recombinant topoisomerase 2 assessed as relaxation of supercoiled pBR322 plasmid DNA at 10 to 50 uM.

Take `Cn1cc2c3c1C(=O)C(NCCc1c[nH]c4ccccc14)=CC3=NCC2`: the IC50 in test [1] worked out at 2.12 µM; in test [3], 4.1 µM; in test [4], 7.8 µM. Also, the result in test [2] and in test [5] was Active.

`Cn1cc2c3c1C(=O)C(NCCc1c[nH]c4ccc(O)cc14)=CC3=NCC2` came in with a concentration for half-maximal inhibition (IC50) in test [1] above 40 µM.

Take `Cn1cc2c3c1C(=O)C1=C(C3=NCC2)C2(C=CC(=O)C=C2)CCN1`: the half-maximal inhibitory concentration (IC50) in test [1] was 6.2 µM; in test [3], 5.5 µM; in test [4], 3.1 µM. In addition, the result in test [5] was Active.

Regarding `Cn1cc2c3c1C(=O)C1=C(NCCS1)C3=NCC2`, the 50% inhibitory concentration (IC50) in test [1] is 0.96 µM; in test [3], 1.9 µM; in test [4], 2.7 µM. The result in test [6] was Active.

In the case of `Cn1cc2c3c1C(=O)C(NCCc1c[nH]c4ccc(F)cc14)=CC3=NCC2`, the IC50 in test [1] is 5.5 µM; in test [3] it was above 20 µM; in test [4], above 20 µM.

With `COc1cc(NS(C)(=O)=O)ccc1Nc1c2ccccc2nc2ccccc12` [AMSACRINE], the IC50 in test [3] amounted to 0.012 µM; in test [4] it was 0.0051 µM.

Regarding `COC1=CC2=NCCc3cn(C)c(c32)C1=O`, the half-inhibitory concentration (IC50) is 9 µM in test [1], above 20 µM in test [3] and above 20 µM in test [4].

For the compound `Cn1cc2c3c1C(=O)C(NCc1ccccc1)=CC3=NCC2`, the concentration for half-maximal inhibition (IC50) in test [1] is above 40 µM.

For the compound `COc1ccc(CCNC2=CC3=NCCc4cn(C)c(c43)C2=O)cc1`, in test [1], the IC50 was above 40 µM.

With `COc1cc2c3c(cn(C)c3c1OC)CCN2C=O`, the concentration for half-maximal inhibition (IC50) in test [1] was above 60 µM.

On to `COc1cc2c3c(c[nH]c3c1OC)CCN2C=O`, for which the IC50 in test [1] was above 60 µM.

On to `COc1cc2c3c(cn(C=O)c3c1OC)CCN2C=O`, for which, in test [1], the IC50 was above 60 µM.

Compound `C[C@H](NC1=CC2=NCCc3cn(C)c(c32)C1=O)c1ccccc1` came in with a concentration for half-maximal inhibition (IC50) in test [1] of 23 µM.

For `COc1cc2c3c(c1OC)N(C=O)C(OC)C3CCN2C=O` (stereo not drawn), the half-maximal inhibitory concentration (IC50) in test [1] is 7.7 µM; in test [3], above 20 µM; in test [4], above 20 µM.

Regarding `COc1cccc2c1C(=O)c1c(O)c3c(c(O)c1C2=O)C[C@@](O)(C(=O)CO)C[C@@H]3O[C@H]1C[C@H](N)[C@H](O)[C@H](C)O1` [DOXORUBICIN], the IC50 in test [1] is 0.028 µM.

Consider `Cn1cc2c3c1C(=O)C(NCCc1ccc(O)cc1)=CC3=NCC2` [MAKALUVAMINE K], for which the results for the IC50 in test [1], in test [3] and in test [4] were 10.8 µM, 4.9 µM and 6.9 µM, respectively. For the same compound, in test [5], the outcome was Active.

Take `COc1cc2c3c(cn(C)c3c1OC)CCN2`: the concentration for half-maximal inhibition (IC50) in test [1] was above 60 µM.

`COc1ccc2[nH]cc(CCNC3=CC4=NCCc5cn(C)c(c54)C3=O)c2c1` displayed an IC50 in test [1] of 8.8 µM.

The IC50 is the concentration that inhibits the measured activity by half. Read a low IC50 as inhibition by little substance.
